The results in this text go back to ChEMBL document CHEMBL5608238, “Discovery of Thiophene Derivatives as Potent, Orally Bioavailable, and Blood-Brain Barrier-Permeable Ebola Virus Entry Inhibitors” (J Med Chem, 2024).

Data set [1] concerns Ebolavirus. The experiment in a line: Antiviral activity against EBOV Kikwit infected in HeLa cells. In kind it is functional, organism-based. The note with it: Orthoebolavirus.
Data set [2] in a line: Selectivity index, ratio of CC50 for african green monkey Vero E6 cells to EC50 for EBOV infected in Vero E6 cells. Format: toxicity, cell-based. To be noted: read-out: Ratio CC50/EC50.
Data set [3] in a line: Cytotoxicity against african green monkey Vero E6 cells. In kind it is toxicity, cell-based, Vero C1008. To be noted: chlorocebus sabaeus.
For data set [4], the system named is Ebolavirus. The data set can be described thus: Antiviral activity against EBOV infected in HeLa cells. Format: functional, organism-based. The note with it: Orthoebolavirus.
The test system of data set [5] is Ebolavirus. The data set can be described thus: Antiviral activity against EBOV-GP pseudotyped virus infected in Vero E6 cells preincubated with cells for 1 hr followed by viral addition and measured after 24 hrs by Steady-Glo microplate luminometer analysis. Format: functional, organism-based. The note with it: Orthoebolavirus, Vero C1008. In a few lines:
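VeroE6 cells (2 × 10⁴/well) were treated with compound at 10 nM–10 μM for 1 h at 37 °C, then infected with 5000 TCID of EBOV Mayinga GP-pseudotyped rVSVΔG-luciferase. Luciferase was read by Steady-Glo after 24 h.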

The nature of data set [6]: Selectivity index, ratio of CC50 for african green monkey Vero E6 cells to EC50 for wild type Zaire EBOV Mayinga 1976 infected in Vero E6 cells. In kind it is toxicity, cell-based. The note with it: read-out: Ratio CC50/EC50.
The nature of data set [7]: Selectivity index, ratio of CC50 for african green monkey Vero E6 cells to EC50 for EBOV-GP pseudotyped virus infected in Vero E6 cells. To be noted: read-out: Ratio CC50/EC50. In kind it is toxicity, cell-based.
Data set [8] is described as follows: Toxicity in C57BL/6 mouse assessed as tolerability at 50 mg/kg, po measured after 4 days. To be noted: in vivo, 96 h, time 4 day. In kind it is organism-based. Put shortly:
(§1)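 Male and female C57BL/6 mice (3/sex/group) got a single oral gavage dose of 50, 100 or 250 mg/kg at 10 mL/kg, in 7.5% NMP, 7.5% Solutol HS-15, 25% PEG-400 and 60% RO water. Controls received vehicle. Clinical signs, body weight, percent weight gain and feed consumption were followed for 4 days, then survivors underwent euthanasia and gross pathology.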

The nature of data set [9]: Drug concentration in BALB/c mouse plasma at 50 mg/kg, po measured upto 24 hrs by LC-MS/MS analysis. Format: ADME, organism-based. In a few lines: (§2)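 Male BALB/c mice (8–12 weeks, 20–35 g) were given a single dose of test compound solution, either 10 mg/kg i.p. or 50 mg/kg p.o., at 10 mL/kg. Blood and then brain were taken from three mice per time point up to 24 h postdose. Plasma and brain levels were measured by LC–MS/MS, and parameters came from noncompartmental analysis.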

A short description of data set [10]: AUClast in BALB/c mouse brain at 10 mg/kg, ip measured upto 24 hrs by LC-MS/MS analysis. The note with it: in vivo. Format: ADME, organism-based. Put shortly:
as §2

A short description of data set [11]: Toxicity in C57BL/6 mouse assessed as decrease in body weight gain at 100 mg/kg, po measured after 4 days. The note with it: in vivo, 96 h, time 4 day. Format: organism-based. Put shortly: as §1
Data set [12] in a line: Drug concentration in BALB/c mouse plasma at 10 mg/kg, ip measured upto 24 hrs by LC-MS/MS analysis. Format: ADME, organism-based. In a few lines: as §2
Data set [13] is described as follows: AUClast in BALB/c mouse plasma at 10 mg/kg, ip measured upto 24 hrs by LC-MS/MS analysis. The note with it: in vivo. In kind it is ADME, organism-based. In a few lines: as §2
Data set [14] can be described thus: Drug concentration in BALB/c mouse brain at 10 mg/kg, ip measured upto 24 hrs by LC-MS/MS analysis. Format: ADME, organism-based. The note with it: read-out: Ct. Put shortly: as §2
Data set [15] in a line: AUClast in BALB/c mouse brain at 50 mg/kg, po measured upto 24 hrs by LC-MS/MS analysis. In kind it is ADME, organism-based. The note with it: in vivo. In a few lines:
as §2

Data set [16] can be described thus: Toxicity in C57BL/6 mouse assessed as mortality at 250 mg/kg, po measured after 4 days. Format: organism-based. To be noted: in vivo, 96 h, time 4 day. Put shortly: as §1
Data set [17] is described as follows: AUClast in BALB/c mouse plasma at 50 mg/kg, po measured upto 24 hrs by LC-MS/MS analysis. In kind it is ADME, organism-based. To be noted: in vivo. Put shortly:
as §2

Data set [18] in a line: Toxicity in C57BL/6 mouse assessed as decrease in feed consumption at 100 mg/kg, po measured after 4 days. Format: organism-based. To be noted: in vivo, 96 h, time 4 day. In a few lines: as §1
Data set [19] can be described thus: Drug concentration in BALB/c mouse brain at 50 mg/kg, po measured upto 24 hrs by LC-MS/MS analysis. Format: ADME, organism-based. The note with it: read-out: Ct. In a few lines:
as §2

Data set [20] can be described thus: Cmax in BALB/c mouse brain at 50 mg/kg, po measured upto 24 hrs by LC-MS/MS analysis. Format: ADME, organism-based. The note with it: in vivo. Put shortly:
as §2

The nature of data set [21]: Tmax in BALB/c mouse brain at 50 mg/kg, po measured upto 24 hrs by LC-MS/MS analysis. To be noted: in vivo. Format: ADME, organism-based. Put shortly:
as §2

Data set [22] is described as follows: Tmax in BALB/c mouse plasma at 10 mg/kg, ip measured upto 24 hrs by LC-MS/MS analysis. The note with it: in vivo. In kind it is ADME, organism-based. In a few lines:
as §2

Data set [23] is described as follows: Tmax in BALB/c mouse brain at 10 mg/kg, ip measured upto 24 hrs by LC-MS/MS analysis. Format: ADME, organism-based. The note with it: in vivo. In a few lines: as §2
Data set [24] can be described thus: Cmax in BALB/c mouse plasma at 50 mg/kg, po measured upto 24 hrs by LC-MS/MS analysis. The note with it: in vivo. In kind it is ADME, organism-based. Put shortly: as §2
The nature of data set [25]: Tmax in BALB/c mouse plasma at 50 mg/kg, po measured upto 24 hrs by LC-MS/MS analysis. The note with it: in vivo. Format: ADME, organism-based. In a few lines: as §2
Data set [26] deals with Ebolavirus. The experiment in a line: Antiviral activity against EBOV Zaire Kikwit infected in Huh-7 cells incubated for 48 to 72 hrs. In kind it is functional, organism-based. To be noted: Orthoebolavirus.
Data set [27] concerns Ebolavirus. The experiment in a line: Antiviral activity against eGFP-EBOV infected in Vero E6 cells incubated for 48 hrs by spectrofluorometer assay. Format: functional, organism-based. To be noted: Orthoebolavirus, Vero C1008, 48 h.

By EC50 is commonly meant the concentration giving half of the maximal effect. The CC50 is the concentration giving 50% cytotoxicity. The term Cmax denotes the maximum level reached in the sampled fluid or tissue. In general, Tmax refers to the time at which the peak concentration occurs. One may read the IC50 as the concentration needed to halve the response being measured.

`Nc1ncnc2c([C@@H]3N[C@H](CO)[C@@H](O)[C@H]3O)c[nH]c12`: in the data set with Ebolavirus [1], the EC50 turned out to be 11.8 µM.

As to `NC(=O)c1nc(F)c[nH]c1=O`, the selectivity ratio in [2] was 14.9. Moreover, in data set [3], the CC50 is > 1000 µM.

In turn, `CCC(CC)COC(=O)[C@H](C)N[P@](=O)(OC[C@H]1O[C@@](C#N)(c2ccc3c(N)ncnn23)[C@H](O)[C@@H]1O)Oc1ccccc1` registered a 50% effective concentration (EC50) with Ebolavirus [4] of 0.14 µM.

In turn, `O=C(NCCc1ccccc1)c1ccc(-c2cccc(OC3CCNCC3)c2)s1` registered an EC50 in the data set with Ebolavirus [5] of 5.3 µM.

For the compound `O=C(Nc1ccccc1)c1ccc(-c2cccc(OC3CCNCC3)c2)s1`, the selectivity ratio in data set [6] is 113; in data set [7] it was 4.7.

On to `O=C(Nc1ccccc1)c1ccc(-c2ccc(OC3CCNCC3)cc2)s1`, for which the Activity result was “Non-Toxic” in [8], “Toxic” in data set [11], “Toxic” in data set [16] and “Toxic” in data set [18]. The concentration at 24 h in [9] turned out to be 2.04 µM; in data set [12] it was 2.74 µM; in data set [14], 4.43 µM; in [19], 14.8 µM. For the same compound, the AUClast in data set [10] was found to be 25.42934 µg·h/mL; in data set [13] it was 2.97311 µg·h/mL; in data set [15], 97.08613 µg·h/mL; in [17], 8.61024 µg·h/mL.

Consider `O=C(Nc1ccccc1)c1ccc(-c2ccccc2OC2CCNCC2)s1`, for which the concentration at 24 h in data set [9] was 0.29 µM; in data set [12], 0.32 µM; in data set [14] it was 0.33 µM; in data set [19], 0.81 µM. The AUClast in data set [10] was 0.60009 µg·h/mL; in data set [13], 0.27174 µg·h/mL; in data set [15], 3.34142 µg·h/mL; in [17] it was 0.54178 µg·h/mL. Also, the Cmax came out at 0.3167 µg/mL in data set [20] and 0.11231 µg/mL in [24]. Moreover, the Tmax in data set [21] came out at 6 h; in data set [22], 0.25 h; in data set [23] it was 2 h; in [25], 1 h.

Take `CC(C)C(=O)OC[C@H]1O[C@@](C#N)(c2ccc3c(N)ncnn23)[C@H](O)[C@@H]1O` [OBELDESIVIR]: in the data set with Ebolavirus [26], it took 4.16 µM to reach a half-maximal effect (EC50).

In turn, `CN(C)CCOc1ccc(/C(=C(/CCCl)c2ccccc2)c2ccccc2)cc1` [TOREMIFENE] returned an IC50 with Ebolavirus [27] of 0.162 µM.
